Where a SMILES comes first, the peptide text is derived from it. The star is where a group is joined. X1 = Fc1ccc2c(C3CCN(*)CC3)noc2c1
Experiments:
Format in all cases: functional
Escherichia coli [1] = experiment: Antimicrobial activity against Escherichia coli after 24 hrs by agar well diffusion method
Outline: (§1)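 Bacteria grown in nutrient broth at 37 °C for 24 h, subcultured in 25 mL broth at room temperature, then spread on nutrient agar. Wells (6 mm cork borer) filled with 0.1 mL test solution in DMSO, prepared from a 1 mg/mL stock. Amoxicillin as reference, DMSO as negative control. Plates kept 24 h at 37 °C; inhibition zone measured in mm.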

Xanthomonas oryzae [2] = experiment: Antimicrobial activity against Xanthomonas oryzae after 24 hrs by agar well diffusion method
Klebsiella pneumoniae [3] = experiment: Antimicrobial activity against Klebsiella pneumoniae after 24 hrs by agar well diffusion method; outline: as §1
Staphylococcus [4] = experiment: Antimicrobial activity against coagulase positive Staphylococcus after 24 hrs by agar well diffusion method; outline: as §1
Aspergillus niger [5] = experiment: Antifungal activity against Aspergillus niger after 24 hrs by agar well diffusion method
Outline: (§2)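 Fungi subcultured in 25 mL nutrient broth for one day to give inoculum, then spread on solidified Sabouraud agar. Wells punched with a 6 mm cork borer and filled with 0.1 mL test solution in DMSO, prepared from a 1 mg/mL stock. Bavistin as reference, DMSO as negative control. Read-out is inhibition zone diameter (mm).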

Aspergillus flavus [6] = experiment: Antifungal activity against Aspergillus flavus after 24 hrs by agar well diffusion method; outline: as §2
Fusarium oxysporum [7] = experiment: Antifungal activity against Fusarium oxysporum after 24 hrs by agar well diffusion method; outline: as §2
Escherichia coli [8] = experiment: Antimicrobial activity against Escherichia coli after 72 hrs by microdilution method
Xanthomonas oryzae [9] = experiment: Antimicrobial activity against Xanthomonas oryzae after 72 hrs by microdilution method
Klebsiella pneumoniae [10] = experiment: Antimicrobial activity against Klebsiella pneumoniae after 72 hrs by microdilution method
Staphylococcus [11] = experiment: Antimicrobial activity against coagulase positive Staphylococcus after 72 hrs by microdilution method
Aspergillus niger [12] = experiment: Antifungal activity against Aspergillus niger after 72 hrs by microdilution method
Aspergillus flavus [13] = experiment: Antifungal activity against Aspergillus flavus after 72 hrs by microdilution method
Fusarium oxysporum [14] = experiment: Antifungal activity against Fusarium oxysporum after 72 hrs by microdilution method

Compound | inhibition zone (IZ) (Escherichia coli [1]) [mm] | inhibition zone (IZ) (Xanthomonas oryzae [2]) [mm] | inhibition zone (IZ) (Klebsiella pneumoniae [3]) [mm] | inhibition zone (IZ) (Staphylococcus [4]) [mm] | inhibition zone (IZ) (Aspergillus niger [5]) [mm] | inhibition zone (IZ) (Aspergillus flavus [6]) [mm] | inhibition zone (IZ) (Fusarium oxysporum [7]) [mm] | MIC (Escherichia coli [8]) [µg/mL] | MIC (Xanthomonas oryzae [9]) [µg/mL] | MIC (Klebsiella pneumoniae [10]) [µg/mL] | MIC (Staphylococcus [11]) [µg/mL] | MIC (Aspergillus niger [12]) [µg/mL] | MIC (Aspergillus flavus [13]) [µg/mL] | MIC (Fusarium oxysporum [14]) [µg/mL]
NCC(=O)N[C@@H](Cc1ccccc1)C(=O)NCC(=O)N[C@@H](Cc1ccccc1)C(=O)N1CCC[C@H]1C(=O)N1CCC(c2noc3cc(F)ccc23)CC1.O=C(O)C(F)(F)F (H-GFGFP-X1) | 25 | 20 | 18 | 18 | 29 | 21 | 23 | 8 | 9 | 6 | 8 | 6 | 8 | 8
C[C@H](NC(=O)CNC(=O)CN)C(=O)N1CCC[C@H]1C(=O)N1CCC(c2noc3cc(F)ccc23)CC1.O=C(O)C(F)(F)F (H-GGAP-X1) | 18 | 13 | 12 | 11 | 19 | 13 | 16 | 17 | 13 | 14 | 16 | 15 | 18 | 19
NCC(=O)NCC(=O)N[C@@H](Cc1ccccc1)C(=O)N1CCC[C@H]1C(=O)N1CCC(c2noc3cc(F)ccc23)CC1.O=C(O)C(F)(F)F (H-GGFP-X1) | 22 | 16 | 15 | 14 | 25 | 16 | 20 | 14 | 11 | 11 | 13 | 11 | 15 | 16
CC(C)[C@H](NC(=O)CN)C(=O)NCC(=O)N[C@H](C(=O)N1CCC[C@H]1C(=O)N1CCC(c2noc3cc(F)ccc23)CC1)C(C)C.O=C(O)C(F)(F)F (H-GVGVP-X1) | 23 | 17 | 17 | 15 | 27 | 17 | 21 | 11 | 10 | 8 | 10 | 8 | 9 | 10
